1 compound from ChEMBL document CHEMBL5674882, “Benzolactam-related compounds promote apoptosis of HIV-infected human cells via protein kinase C-induced HIV latency reversal” (J Biol Chem, 2019) can be followed below.

Each structure is given as a SMILES string. Activity calls are given as the source filed them. The calls are words filed in the database; no cut-off is given here.

Data set [1] concerns the target T1, Protein kinase C (PKC) (Homo sapiens) (UniProt O94806+P41743+P17252+P05129+Q05655+P05771+Q05513+Q02156+P24723+Q15139+Q04759). In words: Activation of PKC in human J-Lat 6.3 cells infected with latent HIV-1 assessed as reversal of HIV-1 latency by measuring increase of GFP-positive cells at 10 uM in presence of PKC theta/delta/epsilon/eta inhibitor PKCtheta/delta inhibitor incubated for 24 hrs by flow cytometry. It counts as cell-based. Summed up:
(§1)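 J-Lat 6.3 cells pretreated 3 h with a PKC inhibitor: Gö 6983 1 µM, Gö 6976 1 µM, GF 109203X 1 µM, PKCθ/δ inhibitor 10 µM, or Rottlerin 1 µM. Then exposed to 10 µM compound for 24 h; GFP-positive cells counted by flow cytometry. Mean ± S.D.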
A general note: Flow cytometry measures light scatter and fluorescence of single cells or particles in a stream.

In data set [2] the test system is U1. In words: Induction of apoptosis in human U1 cells at 1 uM incubated for 48 hrs by propidium iodide/annexin-V staining based flow cytometry. Format: functional.
Data set [3] concerns J-Lat 6.3 (Homo sapiens). In words: Induction of apoptosis in human J-Lat 6.3 cells at 1 uM incubated for 48 hrs after pre-incubated for 2 hrs with 20 uM caspase inhibitor Q-VD-Oph by propidium iodide/annexin-V staining based flow cytometry.
Data set [4] can be described thus: Toxicity in human CD4+ T-cells assessed as elevation of supernatant cytokine concentrations of IL-6 incubated for 24 hrs by bead-based immunoassay. The following applies: cd4+ t cell. Summed up:
(§2)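 Purified CD4+ T-cells from healthy donors treated 24 h with 1 μm drug, 1 μm JQ1, or the combination. IL-2, IL-5, IL-6, IL-13, TNFα and IFN-γ in supernatants measured by flow-cytometry bead-based Th1/Th2 immunoassay. Run in duplicate.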

For data set [5], the system named is J-Lat 6.3. In words: Induction of apoptosis in human J-Lat 6.3 cells assessed as caspase-3 activation at 1 uM incubated for 24 hrs by flow cytometry (reference value: 2.43%). It counts as functional. Summed up:
(§3)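 Cells fixed in 1% paraformaldehyde, permeabilized, stained 30 min on ice with anti-active caspase-3 mAb, and analysed by flow cytometry. Three independent experiments.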

Data set [6] deals with T1, Protein kinase C (PKC) (Homo sapiens). In words: Activation of PKC in human U1 cells infected with latent HIV-1 assessed as reversal of HIV-1 latency by measuring increase in p24 antigen level at 1 to 10000 nM incubated for 48 hrs by chemiluminescent enzyme immunoassay. It counts as cell-based. The following applies: filed as activator, dose 1-10000 nM. Summed up: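 ACH-2 or U1 cells (5 × 10^5 cells/ml) incubated 48 h with graded drug concentrations. Supernatant p24 antigen measured by automated chemiluminescent immunoassay. EC50 calculated taking the maximum response with excess PMA as 100%. Means ± S.D. of three independent experiments.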

Data set [7] shares this target. In words: Activation of PKC in human J-Lat 10.6 cells infected with latent HIV-1 assessed as reversal of HIV-1 latency by measuring increase of GFP-positive cells at 100 to 400 nM in presence of 200 nM Prostratin incubated for 24 hrs by flow cytometry. The following applies: filed as activator, dose 100-400 nM. It counts as cell-based.
Data set [8] in a line: Toxicity in human CD4+ T-cells assessed as elevation of supernatant cytokine concentrations of TNFalpha incubated for 24 hrs by bead-based immunoassay. The note with it: cd4+ t cell. Summed up: as §2
In data set [9] the test system is U1. In words: Induction of apoptosis in human U1 cells assessed as caspase-3 activation at 1 uM incubated for 24 hrs by flow cytometry (reference value: 1.86%). It counts as functional. In outline: as §3
Data set [10] can be described thus: Toxicity in human CD4+ T-cells assessed as elevation of supernatant cytokine concentrations of IFNgamma incubated for 24 hrs in presence of JQ1 by bead-based immunoassay. The note with it: cd4+ t cell. Summed up:
as §2

The nature of data set [11]: Toxicity in human CD4+ T-cells assessed as increase in ratio of CD69+ cells incubated for 24 hrs by flow cytometry. The note with it: cd4+ t cell. It counts as cell-based. Summed up: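 Primary CD4+ T-cells from healthy donors treated with drug for 24 h. Cells stained with anti-CD25 and anti-CD69 antibodies (plus CD3, CD4, HLA-DR) for 30 min on ice, then marker-positive proportions quantified by flow cytometry.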

Data set [12] concerns the target T1, Protein kinase C (PKC) (Homo sapiens). In words: Activation of PKC in human J-Lat 10.6 cells infected with latent HIV-1 assessed as reversal of HIV-1 latency by measuring increase of GFP-positive cells at 100 to 400 nM in presence of 1 uM SAHA incubated for 24 hrs by flow cytometry. It counts as cell-based. The note with it: filed as activator, dose 100-400 nM.

For data set [13] the target is unchanged. In words: Activation of PKC in CCL19-induced human CD4+ T-cells infected with latent HIV-1 assessed as reversal of HIV-1 latency by measuring increase in p24 antigen level at 1 uM incubated for 48 hrs by chemiluminescent enzyme immunoassay. Format: cell-based. The following applies: CD4+ T cell, filed as activator.
In data set [14] the test system is CD4+ T cell. In words: Induction of apoptosis in CCL19-induced human CD4+ T-cells infected with latent HIV-1 assessed as caspase-3 activation at 1 uM incubated for 48 hrs by FACS. It counts as functional, cell-based. In outline:
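Latency model: healthy-donor CD4+ T-cells given 100 nM CCL19 for 2 days, infected with HIV-1 NL4-3, kept 5 days in IL-2. Stimulated 2 days with 1 µM drug or 100 nM PMA plus 2 µM ionomycin. Cells fixed and permeabilized, co-stained with anti-p24 and anti-active caspase-3 mAbs; active caspase-3 read by flow cytometry separately in p24+ and p24− cells. Two donors.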

The target of data set [15] is T1, Protein kinase C (PKC) (Homo sapiens). In words: Synergistic activation of PKC in CD4+ T-cells purified from HIV-infected patient assessed as increase in transcription of HIV mRNA at 5 uM incubated for 24 hrs in presence of 1 uM JQ1 by qRT-PCR method. Format: cell-based. The following applies: CD4+ T cell, filed as activator. In outline: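 CD4+ T-cells purified from PBMC of patients on cART for at least 5 years with plasma viral load <20 copies/ml. Cells plated at 2.5 × 10^6 cells/ml and treated 24 h, alone or with 1 μm JQ1. Intracellular HIV RNA measured by qRT-PCR against a plasmid standard curve, normalised per ng input RNA, relative to untreated cells. Synergy assessed by Bliss independence model.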

Data set [16] has the same target. In words: Activation of PKC in human J-Lat 6.3 cells infected with latent HIV-1 assessed as reversal of HIV-1 latency by measuring increase of GFP-positive cells at 10 uM in presence of PKC delta inhibitor Rottlerin incubated for 24 hrs by flow cytometry. It counts as cell-based. In outline:
as §1

The target is the same in data set [17]. In words: Synergistic activation of PKC in human U1 cells infected with latent HIV-1 assessed as reversal of HIV-1 latency by measuring increase in p24 antigen level at 25 nM incubated for 48 hrs in presence of 100 nM JQ1 by chemiluminescent enzyme immunoassay relative to compound alone. Format: cell-based. The note with it: filed as activator. In outline:
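U1 cells at 5 × 10^5 cells/ml incubated 48 h with test agent alone or plus 100 nm JQ1. Supernatant p24 antigen quantified by automated immunoassay. Fold reactivation computed versus the same agent without JQ1. Mean ± S.D. of three independent experiments.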

Data set [18] in a line: Toxicity in human CD4+ T-cells assessed as elevation of supernatant cytokine concentrations of IL-13 incubated for 24 hrs in presence of JQ1 by bead-based immunoassay. The note with it: cd4+ t cell. Summed up: as §2
Data set [19] has as its target T1, Protein kinase C (PKC) (Homo sapiens). In words: Activation of PKC in human J-Lat 6.3 cells infected with latent HIV-1 assessed as reversal of HIV-1 latency by measuring increase of GFP-positive cells at 10 uM in presence of PKC alpha/beta inhibitor Go-6976 incubated for 24 hrs by flow cytometry. It counts as cell-based. Summed up: as §1

On to `CCCCCCCCCCc1ccc2c(c1)N(C)[C@@H](C(C)C)C(=O)N[C@H](CO)C2`, for which the outcome in data set [1], in [3], in data set [16] and in [19] was inactive. In addition, the Activity in data set [2] is 28.4%; in [4], “Toxic”; in data set [5], 21.9%; in [8], “Toxic”; in [9], 7.7%; in [10] it was “Non-Toxic”. Also, the Activity result in [11] and in data set [18] was “Non-Toxic” in each case. Further, the outcome in [6], in data set [7], in data set [12], in data set [13] and in data set [14] was Active. In addition, the fold change (FC) in [15] came to 13.4; in data set [17], 22.9.
